# B1: tRNA (parent)
# chain: GUUCCGUUGGCGUAAUGGUAACGCGUCUCCCUCCUAAGGAGAAGACUGCGGGUUCGAGUCCCGUACGGAACG
# Variants of: B1
# Test: yeast fitness, log relative to wild type (ln ratio); higher = fitter; tRNA-Arg(CCU), competitive growth, 37 C, 1 M NaCl
# Summary of the method: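 BY4742 cells without the chromosomal tRNA-Arg(CCU) gene carried a combinatorial variant library on a HIS3 centromeric plasmid, from two independent transformations. After 4 generations in SC-HIS at 30 °C, pools spent ~6.5 generations (~26.5 h) in SC-HIS 1M NaCl at 37 °C, giving three outputs per input, and 125 bp paired-end Illumina reads counted the variants. Fitness is the natural log of each genotype's generations over the wild type's, with generations taken as OD-scaled log2 output/input frequency weighted by inverse variance across replicates.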
row,Variant,yeast fitness (ln)
1,U2G G6U C27U A43C C46U C66A,-0.0517
2,U2G G6U C27U A70G C71U,-0.285
3,U2G G6U C27U A43C C46U C66U A70U,-0.227
4,U2G G6U C27U A43C C46U C66U A70G,-0.311
5,G6A C27U A43C C46U C66U A69G A70U,-0.306
6,G6A C27U A43C C46U C66U A69G A70G,-0.369
7,U2G G6U C66U A69G A70U C71U,-0.421
8,U2G G6U C46U C66U,-0.131
9,U2G G6U C46U C66A,-0.0648
10,G6A A43C C71U,-0.144
11,G6A A70U C71U,-0.14
12,G6A A43C C46U A69G A70G,-0.216
13,G6A A43C C46U A69G A70U,-0.124
14,G6A A43C A69G A70U,-0.224
15,G6A A43C A69G A70G,-0.26
16,G6A A69G,-0.0982
17,U2G G6U C46U C66U A70G C71U,-0.152
18,G6A C27U A43C C46U C66U A69G A70U C71U,-0.447
19,G6A A70G C71U,-0.175
20,G6A A43C C46U C66U A69G A70G C71U,-0.24
21,U2G G6U C27U A43C C66A C71U,-0.39
22,G6A C27U A43C C46U A70U,-0.139
23,G6A C27U A43C C46U A70G,-0.128
24,U2G G6U C46U,-0.0208

row,Variant,yeast fitness (ln)
1,G6A C27U A43C C46U A69G A70G C71U,-0.306
2,G6A A43C C46U C66U C71U,-0.12
3,U2G G6U C27U C46U C66A A69G A70U C71U,-0.314
4,U2G G6U C66U A70U C71U,-0.303
5,G6A C27U A43C A70U C71U,-0.322
6,G6A A43C C46U C66U A69G A70G,-0.233
7,G6A A43C C46U C66U A69G A70U,-0.159
8,U2G G6U C27U C46U C66U A70U,-0.106
9,U2G G6U C27U C46U C66U A70G,-0.176
10,U2G G6U C46U C71U,-0.134
11,U2G G6U C46U A69G A70U,-0.402
12,U2G G6U C46U A69G A70G,-0.109
13,U2G G6U C27U C46U C66A A70U C71U,-0.143
14,U2G G6U C27U A43C C46U A69G,-0.199
15,U2G G6U C27U A70G,-0.211
16,U2G G6U C27U A70U,-0.397
17,U2G G6U C27U A43C C46U C66A C71U,-0.363
18,G6A C27U A43C C66U A69G,-0.373
19,U2G G6U C27U A43C C46U C71U,-0.197
20,G6A A43C C66A A70G C71U,-0.275
21,U2G G6U C46U C66U A69G A70G C71U,-0.231
22,U2G G6U C46U C66U A69G A70U,-0.264
23,U2G G6U C46U C66U A69G A70G,-0.162
24,U2G G6U C46U A69G C71U,-0.129

row,Variant,yeast fitness (ln)
1,U2G G6U C27U C46U A69G C71U,-0.205
2,U2G G6U C27U C46U C71U,-0.199
3,G6A A43C C66U,-0.0381
4,U2G G6U C66A A69G A70G,-0.25
5,U2G G6U C66A A69G A70U,-0.000141
6,U2G G6U C27U A43C C46U C66A A69G C71U,-0.352
7,U2G G6U C66A A69G A70U C71U,-0.726
8,G6A A43C C46U C66U A69G A70U C71U,-0.233
9,G6A A43C C46U C66A A70U C71U,-0.312
10,U2G G6U C27U A43C C66A A69G A70U,-0.315
11,U2G G6U C27U A43C C66A A69G A70G,-0.219
12,G6A A43C C46U A70U C71U,-0.151
13,U2G G6U C27U C46U A69G A70G C71U,-0.268
14,G6A A69G C71U,-0.134
15,U2G G6U C27U A43C C46U C66A A69G A70U C71U,-0.386
16,U2G G6U C66U A70G C71U,-0.151
17,U2G G6U C46U C66A C71U,-0.0521
18,U2G G6U C27U C46U C66U,-0.147
19,U2G G6U C27U C46U C66A,-0.144
20,G6A A69G A70U C71U,-0.315
21,U2G G6U C66U A69G C71U,-0.239
22,U2G G6U A69G A70G C71U,-0.235
23,U2G G6U C46U C66A A69G A70G C71U,-0.164
24,U2G G6U C27U A69G A70U C71U,-0.515

row,Variant,yeast fitness (ln)
1,G6A C27U A43C C46U A69G A70G,-0.237
2,G6A C27U A43C C46U A69G A70U,-0.16
3,U2G G6U C27U A69G C71U,-0.286
4,U2G G6U C27U A43C C46U C66A A69G A70G C71U,-0.279
5,G6A C27U A43C A70U,-0.263
6,G6A C27U A43C A70G,-0.213
7,G6A C27U A43C A69G A70U C71U,-0.238
8,U2G G6U C27U C66A A69G A70G C71U,-0.25
9,U2G G6U C27U A43C A69G A70U C71U,-0.484
10,U2G G6U C66U,-0.0894
11,U2G G6U C66A,-0.0885
12,U2G G6U C66A A70U C71U,-0.0189
13,U2G G6U C27U A43C C46U C66A A70G C71U,-0.197
14,G6A C27U A43C C46U,-0.084
15,U2G G6U C27U C46U C66U A70G C71U,-0.261
16,U2G G6U C27U A43C C46U A70U,-0.156
17,U2G G6U C27U A43C C46U A70G,-0.208
18,U2G G6U C27U A43C C66A A69G A70U C71U,-0.382
19,U2G G6U C27U,-0.0917
20,G6A C27U A43C C46U C66A A70G C71U,-0.296
21,U2G G6U C27U A43C C46U A69G C71U,-0.336
22,U2G G6U C27U C46U A70U C71U,-0.171
23,G6A C27U A43C A69G A70U,-0.345
24,G6A C27U A43C A69G A70G,-0.264

row,Variant,yeast fitness (ln)
1,U2G G6U C27U A43C A70G,-0.232
2,U2G G6U C27U A43C A70U,-0.207
3,G6A C27U A43C,-0.131
4,G6A C27U A43C C66U A70G C71U,-0.302
5,U2G G6U C27U C66U A69G A70U C71U,-0.439
6,U2G G6U C27U C46U C66U A70U C71U,-0.312
7,U2G G6U C27U C66A A70G C71U,-0.239
8,U2G G6U C27U A43C C46U A70U C71U,-0.228
9,U2G G6U C27U C46U C66U A69G A70G C71U,-0.356
10,G6A C27U A43C C46U C66U A70G C71U,-0.213
11,U2G G6U A70U C71U,-0.109
12,U2G G6U C46U C66U C71U,-0.2
13,G6A A43C C66A A69G A70G C71U,-0.261
14,G6A A43C C66U A70U C71U,-0.384
15,G6A A43C C66A A70U,-0.188
16,G6A A43C C66A A70G,-0.154
17,U2G G6U C27U A43C C46U C66A A70U,-0.017
18,U2G G6U C27U A43C C46U C66A A70G,-0.21
19,U2G G6U C46U C66A A70G C71U,-0.26
20,U2G G6U A70U,-0.0383
21,U2G G6U A70G,-0.0649
22,U2G G6U C27U C46U C66A A70G C71U,-0.168
23,G6A A43C C66U A69G A70U C71U,-0.295
24,U2G G6U C27U A43C C46U C66U A70G C71U,-0.315

row,Variant,yeast fitness (ln)
1,U2G G6U C27U C46U C66U A69G,-0.258
2,G6A A43C,-0.0714
3,U2G G6U C27U A43C C66A A69G A70G C71U,-0.371
4,G6A A43C C66U A70U,-0.204
5,G6A A43C C66U A70G,-0.128
6,U2G G6U C27U A43C C46U,-0.127
7,G6A C27U A43C C46U C66U A69G A70G C71U,-0.28
8,G6A C27U A43C C66U A69G A70G C71U,-0.371
9,U2G G6U C27U C66U A69G A70G,-0.375
10,U2G G6U C27U C66U A69G A70U,-0.276
11,G6A A43C C46U C66U A70U C71U,-0.268
12,U2G G6U C27U A43C C66U A69G A70U,-0.466
13,U2G G6U C27U A43C C66U A69G A70G,-0.39
14,G6A A43C C46U C66A A70G,-0.144
15,G6A A43C C46U C66A A70U,-0.119
16,G6A A43C C46U A70U,-0.117
17,G6A A43C C46U A70G,-0.0876
18,U2G G6U C27U A43C C46U C66U A69G A70U,-0.374
19,U2G G6U C27U A43C C46U C66U A69G A70G,-0.318
20,U2G G6U C27U A69G A70U,-0.227
21,U2G G6U C27U A69G A70G,-0.246
22,U2G G6U C27U C46U A69G,-0.255
23,G6A C27U A43C C46U C66U C71U,-0.464
24,U2G G6U C27U A43C C71U,-0.304

row,Variant,yeast fitness (ln)
1,G6A C27U A43C C66A A70U,-0.204
2,G6A C27U A43C C66A A70G,-0.337
3,G6A A43C C66U A69G,-0.109
4,U2G G6U C46U A70G C71U,-0.165
5,G6A A43C C46U C66A C71U,-0.229
6,U2G G6U C27U C46U C66A C71U,-0.147
7,U2G G6U C27U C46U C66U A69G C71U,-0.527
8,G6A C27U A43C C46U C66U,-0.0283
9,G6A C27U A43C C46U C66A,-0.269
10,G6A C27U A43C C46U C66A A69G A70U,-0.28
11,G6A C27U A43C C46U C66A A69G A70G,-0.229
12,G6A C27U A43C C46U C66U A69G,-0.188
13,G6A C27U A43C A69G A70G C71U,-0.371
14,G6A A43C C46U A69G A70U C71U,-0.493
15,U2G G6U C46U A69G,-0.157
16,U2G G6U C27U C66A A69G A70U C71U,-0.369
17,G6A A43C A70G,-0.223
18,G6A A43C A70U,-0.143
19,U2G G6U A69G A70U,-0.151
20,U2G G6U A69G A70G,-0.171
21,G6A C27U A43C C46U C66A A70U C71U,-0.346
22,U2G G6U C27U A43C A69G A70U,-0.315
23,U2G G6U C27U A43C A69G A70G,-0.322

# Reference: the RNAGym collection of RNA variant scans (doi:10.1038/s41586-018-0170-7)
